Measurements: ChEMBL document CHEMBL1145287, “Docking and 3-D QSAR studies on indolyl aryl sulfones. Binding mode exploration at the HIV-1 reverse transcriptase non-nucleoside binding site and design of highly active N-(2-hydroxyethyl)carboxamide and N-(2-hydroxyethyl)carbohydrazide derivatives” (J Med Chem, 2005)

Tests used:
Conditions in all cases: Homo sapiens
[1] = system: MT4; assay: Concentration required for 50% protection of infected MT-4 cells from wtIIIB-HIV-1-induced cytopathogenicity was determined by the MTT method; type: functional, cell-based
Procedure, shortened: (§1)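 MT-4 cells (1 × 10⁴/well, RPMI 1640 with 10% FCS, 37 °C, 5% CO₂) were infected with HIV-1 IIIB (H9/IIIB supernatant) at an inoculum causing complete cytopathicity by day 4, across graded compound concentrations. Viability was read by MTT, with cytotoxicity run in parallel on mock-infected cells. Concentration giving 50% protection reported as the mean of three experiments.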

[2] = system: MT4; assay: Protection of infected MT-4 cells from wtIIIB-HIV-1-induced cytopathogenicity; type: functional, cell-based; procedure, shortened: as §1
[3] = system: C8166; assay: Concentration required to reduce the amount of p24 by 90% in wtIIIB-HIV-1-infected C8166 cells; type: functional
Procedure, shortened: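 Acute infection of C8166 cells (1 × 10⁴/well, RPMI 1640 with 10% FCS, 37 °C, 5% CO₂) by HIV-1 IIIB from persistently infected H9/IIIB supernatant, with a virus inoculum sized to cause complete cytopathicity at day 4, in the presence of serially diluted compound (DMSO stock diluted in medium). p24 antigen was measured by immunoenzymatic kit. Concentration giving 90% reduction of p24 reported.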

[4] = system: MT4; assay: Concentration required to achieve 50% protection of infected MT-4 cells from Y181C-HIV-1 strain; type: functional, cell-based
Procedure, shortened: (§2)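 MT-4 cells (1 × 10⁴/well, RPMI 1640 + 10% FCS) exposed to serial compound dilutions (200 mM DMSO stock diluted in medium), infected with enough virus to give full cytopathicity by day 4; wt IIIB from H9/IIIB supernatant, Y181C and K103N–Y181C from NNRTI-selected passages.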

[5] = system: MT4; assay: Concentration required to achieve 50% protection of infected MT-4 cells from K103N-Y181C; type: functional, cell-based; procedure, shortened: as §2
[6] = system: C8166; assay: Concentration required to reduce the amount of p24 by 90% in C8166 cells infected with an efavirenz-resistant strain EFVR; type: functional
Procedure, shortened: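 C8166 cells (1 × 10⁴/well) with serial compound dilutions (200 mM DMSO stock diluted in medium), infected with K103R/V179D/P225H virus selected from IIIB by passage in C8166 cells with efavirenz up to 2 μM (stock 3.0 × 10⁵ CCID₅₀/mL); 37 °C incubation; p24 measured by immunoenzymatic kit; value = concentration giving 90% p24 reduction.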

| Structure (SMILES) | EC50 [2] [nM] | other results |
| --- | --- | --- |
| O=[N+]([O-])c1ccc(Cl)c(S(=O)(=O)n2ccc3ccccc32)c1 |  | EC50 [1]: 6030 nM |
| O=Cc1cc2cc(Cl)ccc2n1S(=O)(=O)c1ccccc1 | > 75000 |  |
| CCOC(=O)C(=O)c1cc2ccccc2n1S(=O)(=O)c1cc(Cl)ccc1N | 1800 |  |
| NNC(=O)C(=O)c1cc2ccccc2n1S(=O)(=O)c1ccccc1 | > 200000 |  |
| NC(=O)c1c(C=O)n(S(=O)(=O)c2ccccc2)c2ccc(Cl)cc12 | ≥ 200000 |  |
| CCOC(=O)C(=O)c1cc2cc(Cl)ccc2n1S(=O)(=O)c1ccc(C)cc1 | > 200000 |  |
| CCOC(=O)C(=O)c1cc2ccccc2n1S(=O)(=O)c1ccc(Cl)cc1 | > 100000 |  |
| CCOC(=O)c1c(C=O)n(S(=O)(=O)c2ccccc2)c2ccccc12 | > 32000 |  |
| CCOC(=O)c1c(C=O)n(S(=O)(=O)c2ccccc2)c2ccc(Cl)cc12 | > 42000 |  |
| CCOC(=O)C(=O)c1cc2cc(Cl)ccc2n1S(=O)(=O)c1cc(Cl)ccc1N | 8300 |  |
| CC(C)OC(=O)c1c(C=O)n(S(=O)(=O)c2ccccc2)c2ccccc12 | > 54000 |  |
| Cc1ccc(Sc2c(C(=O)NNCCO)[nH]c3ccc(Cl)cc23)c(C)c1 |  | EC50 [1]: 2290 nM |
| NC(=O)C(=O)c1cc2ccccc2n1S(=O)(=O)c1ccccc1 | 15000 |  |
| O=C(NCCO)c1[nH]c2ccc(Cl)cc2c1Sc1ccccc1 |  | EC50 [1]: 129 nM |
| Cc1cccc(S(=O)(=O)c2c(C(=O)NNCCO)[nH]c3ccc(Cl)cc23)c1 |  | EC50 [1]: 10 nM |
| NC(=O)c1[nH]c2ccc(Cl)cc2c1S(=O)(=O)c1ccc(Cl)cc1 | 11 |  |
| NC(=O)c1[nH]c2ccc(Cl)cc2c1Sc1ccccc1 | 20 |  |
| Cc1cc(C)cc(S(=O)(=O)c2c(C(N)=O)[nH]c3ccc(C(C)O)cc23)c1 (configuration not stated) | 25 |  |
| NNC(=O)c1[nH]c2ccc(Cl)cc2c1S(=O)(=O)c1cc(Cl)ccc1N | 300 |  |
| NC(=O)c1[nH]c2ccccc2c1S(=O)(=O)c1cc(Cl)ccc1N | 300 |  |
| CCOC(=O)c1[nH]c2ccccc2c1S(=O)(=O)c1cc(Cl)ccc1N | 2500 |  |
| NC(=O)c1[nH]c2ccc(Cl)cc2c1Sc1cc(Cl)ccc1N | 1600 |  |
| NC(=O)c1[nH]c2ccc(Cl)cc2c1S(=O)(=O)c1cc(Cl)ccc1N | 40 |  |
| Cc1cc(C)cc(Sc2c(C(N)=O)[nH]c3ccc(Cl)cc23)c1 | 6 |  |
| CCOC(=O)c1[nH]c2ccccc2c1S(=O)(=O)c1ccccc1 | 3700 |  |
| NC(=O)c1[nH]c2ccccc2c1Sc1ccccc1 | 1400 |  |

| Structure (SMILES) | EC50 [2] [nM] | other results |
| --- | --- | --- |
| CCOC(=O)c1[nH]c2ccccc2c1Sc1ccccc1 | 1400 |  |
| NNC(=O)c1[nH]c2ccc(Cl)cc2c1Sc1cc(Cl)ccc1N | > 13000 |  |
| CCOC(=O)c1[nH]c2ccccc2c1Sc1cc(Cl)ccc1N | ≥ 200000 |  |
| NC(=O)c1[nH]c2ccc(Cl)cc2c1Sc1ccc(Cl)cc1 | 3100 |  |
| CC(C)c1ccc(S(=O)(=O)c2c(C(N)=O)[nH]c3ccc(Cl)cc23)cc1 | 80 |  |
| Cc1ccc(S(=O)(=O)c2c(C(N)=O)[nH]c3ccc(Cl)cc23)c(C)c1 | 4 |  |
| Nc1cc(Cl)ccc1S(=O)(=O)n1ccc2ccccc21 |  | EC50 [1]: 74100 nM |
| O=[N+]([O-])c1ccc(Cl)cc1S(=O)(=O)n1ccc2ccccc21 |  | EC50 [1]: 3980 nM |
| O=[N+]([O-])c1cc(Cl)ccc1S(=O)(=O)n1ccc2ccccc21 |  | EC50 [1]: 15800 nM |
| CCOC(=O)C(=O)c1cc2cc(Cl)ccc2n1S(=O)(=O)c1ccccc1 | > 200000 |  |
| NC(=O)C(=O)c1cc2cc(Cl)ccc2n1S(=O)(=O)c1ccccc1 | 66600 |  |
| CCOC(=O)C(=O)c1cc2ccccc2n1S(=O)(=O)c1ccccc1[N+](=O)[O-] | 1800 |  |
| O=Cc1cc2ccccc2n1S(=O)(=O)c1ccccc1 | > 150000 |  |
| Cc1ccc(S(=O)(=O)c2c(C(=O)NCCO)[nH]c3ccc(Cl)cc23)c(C)c1 |  | EC50 [1]: 10 nM |
| CCOC(=O)C(=O)c1cc2ccccc2n1S(=O)(=O)c1cc(Cl)ccc1[N+](=O)[O-] | > 100000 |  |
| CCOC(=O)c1[nH]c2ccccc2c1Sc1ccccc1N | > 200000 |  |
| CCOC(=O)C(=O)c1cc2cc(Cl)ccc2n1S(=O)(=O)c1ccc(Cl)cc1 | > 200000 |  |
| NC(=O)c1c(C=O)n(S(=O)(=O)c2ccccc2)c2ccccc12 | > 32000 |  |
| CCOC(=O)C(=O)c1cc2cc(Cl)ccc2n1S(=O)(=O)c1cc(Cl)ccc1[N+](=O)[O-] | > 31000 |  |
| CC(C)OC(=O)c1c(C=O)n(S(=O)(=O)c2ccccc2)c2ccc(Cl)cc12 | > 200000 |  |
| Cc1ccc(S(=O)(=O)c2c(C(=O)NN)[nH]c3ccc(Cl)cc23)cc1 | 50 |  |
| NC(=O)c1[nH]c2ccccc2c1S(=O)(=O)c1ccccc1 | 180 |  |
| NNC(=O)c1[nH]c2ccc(Cl)cc2c1Sc1ccc(F)cc1 | 5000 |  |
| NNC(=O)c1[nH]c2ccc(Cl)cc2c1S(=O)(=O)c1ccc(Cl)cc1 | 190 |  |
| NNC(=O)c1[nH]c2ccccc2c1S(=O)(=O)c1ccccc1 | 530 |  |
| NNC(=O)c1[nH]c2ccc(Cl)cc2c1Sc1ccc(Cl)cc1 | 10000 |  |

| Structure (SMILES) | EC50 [2] [nM] | other results |
| --- | --- | --- |
| NC(=O)c1[nH]c2ccc(Cl)cc2c1S(=O)(=O)c1c(Cl)cccc1Cl | 100 |  |
| NC(=O)c1[nH]c2ccccc2c1Sc1cc(Cl)ccc1N | 9000 |  |
| Cc1cc(C)cc(S(=O)(=O)c2c(C(=O)NN)[nH]c3ccc(Cl)cc23)c1 | 130 |  |
| NC(=O)c1[nH]c2ccc(Cl)cc2c1S(=O)(=O)c1ccc(F)cc1 | 14 |  |
| NNC(=O)c1[nH]c2ccc(Cl)cc2c1S(=O)(=O)c1ccccc1 | 10 |  |
| Cc1ccc(Sc2c(C(=O)NN)[nH]c3ccc(Cl)cc23)cc1 | 1500 |  |
| CC(C)(C)c1ccc(Sc2c(C(N)=O)[nH]c3ccc(Cl)cc23)cc1 | 8000 |  |
| Cc1cccc(S(=O)(=O)c2c(C(N)=O)[nH]c3ccc(Cl)cc23)c1 | 1 |  |
| NNC(=O)c1[nH]c2ccc(Cl)cc2c1Sc1ccccc1 | 550 |  |
| Cc1cc(C)cc(S(=O)(=O)c2c(C(N)=O)[nH]c3ccc(Br)cc23)c1 | 2 |  |
| CCOC(=O)c1[nH]c2ccc(Cl)cc2c1S(=O)(=O)c1ccccc1N | > 200000 |  |
| Cc1ccccc1Sc1c(C(N)=O)[nH]c2ccc(Cl)cc12 | 300 |  |
| NC(=O)c1[nH]c2ccc(Cl)cc2c1Sc1ccc(F)cc1 | 1400 |  |
| CC(C)c1ccc(Sc2c(C(N)=O)[nH]c3ccc(Cl)cc23)cc1 | 1900 |  |
| Cc1ccccc1S(=O)(=O)c1c(C(N)=O)[nH]c2ccc(Cl)cc12 | 1 |  |
| CCOC(=O)c1[nH]c2ccc(Cl)cc2c1S(=O)(=O)c1cc(Cl)ccc1N | 1900 |  |
| CC(=O)c1ccc2[nH]c(C(N)=O)c(S(=O)(=O)c3cc(C)cc(C)c3)c2c1 | 15 |  |
| NNC(=O)c1[nH]c2ccc(Cl)cc2c1S(=O)(=O)c1ccc(F)cc1 | 320 |  |
| CCOC(=O)c1[nH]c2ccc(Cl)cc2c1Sc1ccccc1N | 2300 |  |
| Cc1ccc(S(=O)(=O)c2c(C(N)=O)[nH]c3ccc(Cl)cc23)cc1 | 3 |  |
| Cc1ccc(Sc2c(C(N)=O)[nH]c3ccc(Cl)cc23)cc1 | > 450 |  |
| CCOC(=O)c1[nH]c2ccc(Cl)cc2c1Sc1cc(Cl)ccc1N | 2500 |  |
| CC(C)(C)c1ccc(S(=O)(=O)c2c(C(N)=O)[nH]c3ccc(Cl)cc23)cc1 | 130 |  |
| NC(=O)c1[nH]c2ccc(Cl)cc2c1Sc1c(Cl)cccc1Cl | 1200 |  |
| Cc1cc(C)cc(S(=O)(=O)c2c(C(N)=O)[nH]c3ccc(Cl)cc23)c1 | 4 |  |
| NC(=O)c1[nH]c2ccc(Cl)cc2c1S(=O)(=O)c1ccccc1 [L-737126] | 1 | EC90 [3]: 0.7 nM; EC50 [4]: 20 nM; EC50 [5]: 8000 nM; EC90 [6]: 900 nM |
